According to ChEMBL document CHEMBL1123904, “Synthesis, structure, and biological activity of certain 2-deoxy-beta-D-ribo-hexopyranosyl nucleosides and nucleotides” (J Med Chem, 1987):

Columns and labels:
[1] = substrate: Nc1nc(N)c2ncn(C3CC(O)C(O)C(CO)O3)c2n1; experiment: (§1) Kinetic parameters for adenosine deaminase (ADase) was determined
In short: (§2)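 Calf intestine adenosine deaminase; substrate and inhibitor kinetic parameters measured spectrophotometrically.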

[2] = substrate: Nc1ncnc2c1ncn2C1CC(O)C(O)C(CO)O1; experiment: as §1; in short: as §2
[3] = substrate: Nc1ncnc2c1ncn2[C@@H]1O[C@H](CO)[C@@H](O)[C@H]1O; experiment: as §1; in short: as §2

B1: Adenosine deaminase (Bos taurus), P56658 (protein)
chain: MAQTPAFNKPKVELHVHLDGAIKPETILYYGRKRGIALPADTPEELQNIIGMDKPLSLPEFLAKFDYYMPAIAGCREAVKRIAYEFVEMKAKDGVVYVEVRYSPHLLANSKVEPIPWNQAEGDLTPDEVVSLVNQGLQEGERDFGVKVRSILCCMRHQPSWSSEVVELCKKYREQTVVAIDLAGDETIEGSSLFPGHVKAYAEAVKSGVHRTVHAGEVGSANVVKEAVDTLKTERLGHGYHTLEDATLYNRLRQENMHFEVCPWSSYLTGAWKPDTEHPVVRFKNDQVNYSLNTDDPLIFKSTLDTDYQMTKNEMGFTEEEFKRLNINAAKSSFLPEDEKKELLDLLYKAYGMPSPASAEQCL
[1]
  Km: 900 µM
[2]
  Km: 57 µM
[3]
  Km: 31 µM
